In ChEMBL document CHEMBL1221385, “Iminoheterocycles as gamma-secretase modulators” (Bioorg Med Chem Lett, 2010):

Key:
Gamma-secretase = assay: Inhibition of gamma secretase-mediated amyloid beta42 production in HEK293 cells; format: cell-based, Homo sapiens
How it was run: (§1)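 HEK293 cells stably transfected with APP (Swedish plus London mutations, pcDNA3.1) treated with compound for 5 h; Aβ in conditioned medium read by MSD sandwich immunoassay: Aβ42 with TAG-G2-11/biotin-4G8, Aβ40 with TAG-G2-10/biotin-4G8, total Aβ with TAG-W02/biotin-4G8. IC50 from Aβ42; ratio is total Aβ over Aβ42.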

[1] = AUC (0 to 6 hrs) in rat at 10 mg/kg, po; format: ADME, organism-based; set-up: time < 6 hr, dose 10 mg/kg, route oral; conditions: plasma
How it was run: (§2)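 Rats given a single 10 mg/kg oral dose. Plasma sampled over 0–6 h for AUC and Cmax, with the time of Cmax recorded. Brain level (ng/g) and brain:plasma concentration ratio taken at 6 h.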

[2] = Selectivity ratio of drug level in brain to plasma in rat at 10 mg/kg, po after 6 hrs; format: ADME, organism-based; set-up: dose 10 mg/kg, route oral; conditions: read-out: BPR; how it was run: as §2
[3] = Drug level in rat brain at 10 mg/kg, po after 6 hrs; format: ADME, organism-based; set-up: dose 10 mg/kg, route oral; conditions: read-out: Drug uptake; how it was run: as §2
[4] = Cmax in rat at 10 mg/kg, po after 1 hr; format: ADME, organism-based; set-up: dose 10 mg/kg, route oral; conditions: in vivo; how it was run: as §2
Rattus norvegicus [5] = assay: Reduction in amyloid beta 42 level in po dosed rat CSF; set-up: scale not given: the % may be the effect or the level left
[6] = Selectivity ratio of total amyloid beta to amyloid beta 42; how it was run: as §1
Mus musculus [7] = assay: Reduction in amyloid beta 42 level in transgenic CRND8 mouse plasma at 30 mg/kg, po; format: functional; set-up: scale not given: the % may be the effect or the level left
How it was run: (§3)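 CRND8 transgenic mice dosed orally at 30 mg/kg. Plasma Aβ42 and total Aβ sampled 3 h after dosing.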

Mus musculus [8] = assay: Reduction in total amyloid beta level in CRND8 transgenic mouse plasma at 30 mg/kg, po; format: functional; set-up: scale not given: the % may be the effect or the level left; how it was run: as §3
Mus musculus [9] = assay: Reduction in amyloid beta 42 level in CRND8 transgenic mouse cortical at 30 mg/kg, po; format: functional; set-up: scale not given: the % may be the effect or the level left
[10] = Cmax in rat at 10 mg/kg, po after 2 hrs; format: ADME, organism-based; set-up: dose 10 mg/kg, route oral; conditions: in vivo; how it was run: as §2
[11] = AUC (0 to 6 hrs) in po dosed rat; format: ADME, organism-based; set-up: time < 6 hr, route oral; conditions: plasma; how it was run: as §2
Brain = assay: Drug level in rat brain at 30 mg/kg, po; conditions: in vivo, read-out: Drug uptake
Plasma = assay: Drug level in rat plasma at 30 mg/kg, po; conditions: in vivo
Rattus norvegicus [12] = assay: Reduction in amyloid beta 42 level in rat CSF at 30 mg/kg, po; set-up: scale not given: the % may be the effect or the level left
Rattus norvegicus [13] = assay: Reduction in amyloid beta 42 level in rat CSF at 100 mg/kg, po; set-up: scale not given: the % may be the effect or the level left

## CCN1CCCC(c2ccc(F)cc2)N2C(=O)/C(=C/c3ccc(-n4cnc(C)c4)c(OC)c3)N=C12 (single isomer, unassigned; (-)) [listing 1 of 2 here]
Gamma-secretase
  IC50: 0.073 µM
[1]
  AUC(0-t) at 6 h: 16.9 µM·h
[2]
  Kp at 6 h: 0.3
[3]
  concentration at 6 h: 275 ng/g
[4]
  Cmax: 4.2 µM
Rattus norvegicus [5]
  Activity: 8%

## CCNC1=N/C(=C\c2ccc(-n3cnc(C)c3)c(OC)c2)C(=O)N1[C@H](CO)c1ccc(F)cc1
Gamma-secretase
  IC50: 0.091 µM
[6]
  Ratio: 200

## COc1cc(/C=C2\N=C3NCCCC(c4ccc(F)cc4)N3C2=O)ccc1-n1cnc(C)c1 (racemic)
Gamma-secretase
  IC50: 0.503 µM
[6]
  Ratio: 40

## CCN1CCC(c2ccc(F)cc2)N2C(=O)/C(=C/c3ccc(-n4cnc(C)c4)c(OC)c3)N=C12 (single isomer, unassigned; (+))
Gamma-secretase
  IC50: 0.085 µM
[6]
  Ratio: 71

## COc1cc(/C=C2\N=C(NCC3CC3)N([C@H](C)c3ccc(F)cc3)C2=O)ccc1-n1cnc(C)c1
Gamma-secretase
  IC50: 0.158 µM
[6]
  Ratio: 68

## CCNC1=N/C(=C\c2ccc(-n3cnc(C)c3)c(OC)c2)C(=O)N1[C@@H](C)c1ccc(F)cc1
Gamma-secretase
  IC50: 0.22 µM
[6]
  Ratio: 97

## COc1cc(Cc2c[nH]c(=N)n([C@@H](C)c3ccc(F)cc3)c2=O)ccc1-n1cnc(C)c1
Gamma-secretase
  IC50: 0.446 µM

## CCNC1=N/C(=C\c2ccc(-n3cnc(C)c3)c(OC)c2)C(=O)N1[C@H](C)c1ccc(F)cc1
Gamma-secretase
  IC50: 0.088 µM
[6]
  Ratio: 159
Mus musculus [7]
  Activity: 80%
Mus musculus [8]
  Activity: 10%
Mus musculus [9]
  Activity: 12%
[1]
  AUC(0-t) at 6 h: 10.1 µM·h
[10]
  Cmax: 2.3 µM
[2]
  Kp at 6 h: 1.3
[3]
  concentration at 6 h: 914 ng/g

## COc1cc(/C=C2\N=C(N)N([C@@H](C)c3ccc(F)cc3)C2=O)ccc1-n1cnc(C)c1
Gamma-secretase
  IC50: 0.322 µM
[6]
  Ratio: 55

## COc1cc(/C=C2\N=C(NCC3CC3)N([C@@H](C)c3ccc(F)cc3)C2=O)ccc1-n1cnc(C)c1
Gamma-secretase
  IC50: 0.25 µM
[6]
  Ratio: 71

## COc1cc(/C=C2\N=C(N)N([C@H](C)c3ccc(F)cc3)C2=O)ccc1-n1cnc(C)c1
Gamma-secretase
  IC50: 0.094 µM
[6]
  Ratio: 65

## CCCCNC1=N/C(=C\c2ccc(-n3cnc(C)c3)c(OC)c2)C(=O)N1[C@@H](C)c1ccc(F)cc1
Gamma-secretase
  IC50: 0.258 µM
[6]
  Ratio: 78

## COc1cc(/C=C2\CCCN([C@@H](C)c3ccc(F)cc3)C2=O)ccc1-n1cnc(C)c1
[11]
  AUC(0-t) at 6 h: 60.4 µM·h

## COc1cc(/C=C2\NC(=O)N([C@@H](C)c3ccc(F)cc3)C2=O)ccc1-n1cnc(C)c1
Gamma-secretase
  IC50: 0.163 µM
[6]
  Ratio: 141

## COc1cc(/C=C2\N=C3NCC(c4ccc(F)cc4)N3C2=O)ccc1-n1cnc(C)c1 (racemic)
Gamma-secretase
  IC50: 0.135 µM
[6]
  Ratio: 117

## COc1cc(/C=C2\N=C3NCCC(c4ccc(F)cc4)N3C2=O)ccc1-n1cnc(C)c1 (single isomer, unassigned; (+))
Gamma-secretase
  IC50: 0.106 µM
[6]
  Ratio: 188

## COc1cc(/C=C2\N=C(NCCO)N([C@H](C)c3ccc(F)cc3)C2=O)ccc1-n1cnc(C)c1
Gamma-secretase
  IC50: 0.063 µM
[6]
  Ratio: 27

## CCCCNC1=N/C(=C\c2ccc(-n3cnc(C)c3)c(OC)c2)C(=O)N1Cc1ccc(F)cc1
Gamma-secretase
  IC50: 0.085 µM
[6]
  Ratio: 70
[1]
  AUC(0-t) at 6 h: 10 µM·h
[10]
  Cmax: 2.3 µM
[2]
  Kp at 6 h: 0.7
[3]
  concentration at 6 h: 449 ng/g
Brain
  concentration: 5.9 µM
Plasma
  concentration: 7.1 µM
Rattus norvegicus [12]
  Activity: 10%
Rattus norvegicus [13]
  Activity: 38%

## COc1cc(/C=C2\N=C(N3CCCC3)N([C@@H](C)c3ccc(F)cc3)C2=O)ccc1-n1cnc(C)c1
Gamma-secretase
  IC50: 0.671 µM
[6]
  Ratio: 32

## COCCNC1=N/C(=C\c2ccc(-n3cnc(C)c3)c(OC)c2)C(=O)N1[C@@H](C)c1ccc(F)cc1
Gamma-secretase
  IC50: 0.301 µM
[6]
  Ratio: 66

## CCNC1=N/C(=C\c2ccc(-n3cnc(C)c3)c(OC)c2)C(=O)N1[C@H](CCO)c1ccc(F)cc1
Gamma-secretase
  IC50: 0.171 µM
[6]
  Ratio: 117

## COc1cc(/C=C2\N=C(N)N([C@H](CCO)c3ccc(F)cc3)C2=O)ccc1-n1cnc(C)c1
Gamma-secretase
  IC50: 0.229 µM
[6]
  Ratio: 87

## COc1cc(/C=C2\N=C(N)N(Cc3ccc(F)cc3)C2=O)ccc1-n1cnc(C)c1
Gamma-secretase
  IC50: 0.144 µM
[6]
  Ratio: 139

## CCCCNC1=N/C(=C\c2ccc(-n3cnc(C)c3)c(OC)c2)C(=O)N1[C@H](C)c1ccc(F)cc1
Gamma-secretase
  IC50: 0.092 µM
[6]
  Ratio: 42

## COCCCNC1=N/C(=C\c2ccc(-n3cnc(C)c3)c(OC)c2)C(=O)N1[C@@H](C)c1ccc(F)cc1
Gamma-secretase
  IC50: 0.287 µM
[6]
  Ratio: 70

## COc1cc(/C=C2\N=C(NC3CC3)N([C@@H](C)c3ccc(F)cc3)C2=O)ccc1-n1cnc(C)c1
Gamma-secretase
  IC50: 0.287 µM
[6]
  Ratio: 136

## COc1cc([C@H](O)C2CNC(=N)N([C@@H](C)c3ccc(F)cc3)C2=O)ccc1-n1cnc(C)c1 (some centres undefined)
Gamma-secretase
  IC50: > 20 µM

## COc1cc(/C=C2\N=C(N)N([C@H](CO)c3ccc(F)cc3)C2=O)ccc1-n1cnc(C)c1
Gamma-secretase
  IC50: 0.139 µM
[6]
  Ratio: 113

## COC1=N/C(=C\c2ccc(-n3cnc(C)c3)c(OC)c2)C(=O)N1[C@@H](C)c1ccc(F)cc1
Gamma-secretase
  IC50: 0.864 µM
[6]
  Ratio: 23

## COc1cc(/C=c2/c(=O)n([C@@H](C)c3ccc(F)cc3)c3n2CCCN=3)ccc1-n1cnc(C)c1
Gamma-secretase
  IC50: 7.1 µM

## COc1cc(/C=C2\N=C(NCCO)N([C@@H](C)c3ccc(F)cc3)C2=O)ccc1-n1cnc(C)c1
Gamma-secretase
  IC50: 0.218 µM
[6]
  Ratio: 79

## CCN1CCCC(c2ccc(F)cc2)N2C(=O)/C(=C/c3ccc(-n4cnc(C)c4)c(OC)c3)N=C12 (racemic) [listing 1 of 2 here]
[6]
  Ratio: 169

## COc1cc(/C=C2\N=C(NCCCO)N([C@@H](C)c3ccc(F)cc3)C2=O)ccc1-n1cnc(C)c1
Gamma-secretase
  IC50: 0.163 µM
[6]
  Ratio: 141

## COc1cc(/C=C2\NC(=O)N([C@H](C)c3ccc(F)cc3)C2=O)ccc1-n1cnc(C)c1
Gamma-secretase
  IC50: 3.5 µM

## COc1cc(/C=C2/C(=O)N([C@@H](C)c3ccc(F)cc3)C(=N)NC2(C)C)ccc1-n1cnc(C)c1
Gamma-secretase
  IC50: > 20 µM

## CNC1=N/C(=C\c2ccc(-n3cnc(C)c3)c(OC)c2)C(=O)N1[C@@H](C)c1ccc(F)cc1
Gamma-secretase
  IC50: 0.411 µM
[6]
  Ratio: 25

## CCN1CCCC(c2ccc(F)cc2)N2C(=O)/C(=C/c3ccc(-n4cnc(C)c4)c(OC)c3)N=C12 (racemic) [listing 2 of 2 here]
Gamma-secretase
  IC50: 0.117 µM

## CCNC1=N/C(=C\c2ccc(-n3cnc(C)c3)c(OC)c2)C(=O)N1Cc1ccc(F)cc1
Gamma-secretase
  IC50: 0.072 µM
[6]
  Ratio: 104

## CCN1CCCC(c2ccc(F)cc2)N2C(=O)/C(=C/c3ccc(-n4cnc(C)c4)c(OC)c3)N=C12 (single isomer, unassigned; (-)) [listing 2 of 2 here]
[6]
  Ratio: 215

## COc1cc(/C=C2\N=C(NCCCO)N([C@H](C)c3ccc(F)cc3)C2=O)ccc1-n1cnc(C)c1
Gamma-secretase
  IC50: 0.111 µM
[6]
  Ratio: 153

## CCN1CC(c2ccc(F)cc2)N2C(=O)/C(=C/c3ccc(-n4cnc(C)c4)c(OC)c3)N=C12 (single isomer, unassigned; (-))
Gamma-secretase
  IC50: 0.056 µM
[6]
  Ratio: 159

## COc1cc(/C=C2\N=C(N3CCCCC3)N([C@@H](C)c3ccc(F)cc3)C2=O)ccc1-n1cnc(C)c1
Gamma-secretase
  IC50: 0.955 µM
[6]
  Ratio: 21
